Experiment [1] has as its system MCF7. The experiment in a line: Cell cycle arrest in human MCF7 cells assessed as accumulation at G2/M phase at 4 uM measured after 48 hrs by propidium iodide staining based flow cytometry (reference value: 0.01 %). It counts as functional. On the technique in general: A flow cytometer gives signals particle by particle.
For experiment [2], the system named is MCF7. As to the kind of experiment: Induction of apoptosis in human MCF7 cells assessed as increase in Bax to Bcl2 ratio at 1 to 4 uM measured after 48 hrs by western blot analysis. It counts as functional, cell-based. The note with it: dose 1-4 µM. The method, boiled down: (§1)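 MCF-7 and MDA-MB-231 breast cancer cells treated 48 h with a concentration series, then lysed for protein. SDS-PAGE on 5–15% gels, transfer to nitrocellulose. Blocked 2 h in 5% nonfat milk/PBS-0.1% Tween 20, primary antibodies overnight at 4 °C, biotin-conjugated secondary 1 h. X-ray film detection with densitometric quantification.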
Background: Immunoblotting shows a protein as a band on a membrane.

For experiment [3], the system named is MCF7. The experiment in a line: Induction of G2/M phase cell cycle arrest in human MCF7 cells assessed as upregulation of p-cdc25c protein expression at 4 uM measured after 48 hrs in presence of cdc25c inhibitor, NSC663284 by western blot analysis. It counts as functional, cell-based. The method, boiled down: (§2)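 Four groups (untreated, test compound, 0.3 NSC663284, combination) treated 48 h before protein extraction. Lysates resolved by SDS-PAGE (5–15%) and blotted to nitrocellulose. Blocked 2 h in 5% milk/PBS-0.1% Tween 20, primary antibody overnight at 4 °C, biotinylated secondary 1 h. Detected on X-ray film and quantified by densitometry.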

Experiment [4] relates to MDA-MB-231. As to the kind of experiment: Induction of apoptosis in human MDA-MB-231 cells assessed as late apoptotic cells at 9 uM measured after 48 hrs by Annexin V-FITC/propidium iodide staining based flow cytometric analysis (reference value: 0.3 %). The format is functional.
Experiment [5] deals with MCF7. The experiment in a line: Induction of apoptosis in human MCF7 cells assessed as increase in Noxa protein expression at 1 to 4 uM measured after 48 hrs by western blot analysis. The format is functional, cell-based. The following applies: dose 1-4 µM. The procedure, abridged:
as §1

For experiment [6], the system named is MDA-MB-231. The experiment in a line: Cell cycle arrest in human MDA-MB-231 cells assessed as accumulation at S phase at 9 uM measured after 48 hrs by propidium iodide staining based flow cytometry (reference value: 35.54 %). It counts as functional.
Experiment [7] deals with MCF7. The experiment in a line: Cell cycle arrest in human MCF7 cells assessed as accumulation of cells at G2/M phase at 4 uM in presence of inhibitor cdc25c inhibitor, NSC663284 measured after 48 hrs by PI staining based flow cytometry. The format is functional. The method, boiled down:
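Four arms (untreated, test compound alone, 0.3 NSC663284 alone, combination) applied to cells for 48 h. Cells were fixed in 70% ice-cold ethanol at 4 °C overnight and stained with RNase/PI for 30 min in the dark. G2/M fraction was read by flow cytometry.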

For experiment [8], the system named is MCF7. As to the kind of experiment: Induction of apoptosis in human MCF7 cells assessed as early apoptotic cells at 1 uM measured after 48 hrs by Annexin V-FITC/propidium iodide staining based flow cytometric analysis (reference value: 3 %). The format is functional.
Experiment [9] has as its system MDA-MB-231. The experiment in a line: Induction of mitochondrial membrane potential loss in human MDA-MB-231 cells assessed as green fluorescence intensity at 3 uM measured after 48 hrs by JC1 staining-based flow cytometry analysis (reference value: 0.8 %). The format is functional.
Experiment [10] relates to MCF7. As to the kind of experiment: Cell cycle arrest in human MCF7 cells assessed as accumulation at S phase at 2 uM measured after 48 hrs by propidium iodide staining based flow cytometry (reference value: 25.34 %). The format is functional.
The test system of experiment [11] is MDA-MB-231. As to the kind of experiment: Induction of apoptosis in human MDA-MB-231 cells assessed as increase in cleaved caspase 7 protein expression at 9 uM measured after 48 hrs in presence of cdc25c inhibitor, NSC663284 by western blot analysis. It counts as functional, cell-based. The method, boiled down: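 Four arms per cell line: untreated, test compound, 0.3 µM NSC663284 alone, and combination. Proteins harvested after 48 h and resolved by SDS-PAGE on 5–15% gels, transferred to nitrocellulose. Blocked 2 h in milk/PBS-Tween, primary antibodies overnight at 4 °C, biotin-conjugated secondary. Read on X-ray film with densitometry.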

The test system of experiment [12] is MDA-MB-231. The experiment in a line: Induction of apoptosis in human MDA-MB-231 cells assessed as decrease in Mcl-1 protein expression at 3 to 9 uM measured after 48 hrs by western blot analysis. The format is functional, cell-based. The note with it: dose 3-9 µM. The method, boiled down:
as §1

Experiment [13] has as its system MDA-MB-231. As to the kind of experiment: Induction of apoptosis in human MDA-MB-231 cells assessed as early apoptotic cells at 3 uM measured after 48 hrs by Annexin V-FITC/propidium iodide staining based flow cytometric analysis (reference value: 1%). It counts as functional.
The test system of experiment [14] is PC-3. The experiment in a line: Antiproliferative activity against human PC-3 cells assessed as cell growth inhibition measured after 72 hrs by MTT assay. The format is functional, cell-based. The note with it: PC-3, 72 h. The procedure, abridged:
(§3)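 Cells seeded at 3000 exponentially growing cells/well and incubated 12 h at 37 °C. Medium then replaced with fresh medium containing graded compound concentrations for 72 h; 5-FU positive control. MTT (5 mg/mL solution) added for 4 h, formazan dissolved in DMSO, absorbance read at 570 nm (reference 630 nm). Relative percentage inhibition of viable cells calculated; IC50 reported as mean ± standard deviation.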

For experiment [15], the system named is MDA-MB-231. The experiment in a line: Inhibition of colony formation in human MDA-MB-231 cells incubated for 24 hrs followed by medium removal and measured after 7 days by crystal violet staining based assay. The format is functional, cell-based. The following applies: dose 3-9 µM. The method, boiled down: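 Cells seeded at 1 × 10³ per well in six-well plates and left overnight. Compound (DMSO solution) given in fresh medium for 24 h, then medium removed and plates grown another 7 days. Colonies washed with PBS, fixed in 4% paraformaldehyde 30 min, stained with 0.1% crystal violet 30 min, photographed and counted.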

Experiment [16] has as its system MCF7. As to the kind of experiment: Induction of mitochondrial membrane potential loss in human MCF7 cells assessed as green fluorescence intensity at 1 uM measured after 48 hrs by JC1 staining-based flow cytometry analysis (reference value: 8.1 %). The format is functional.
The test system of experiment [17] is MCF7. The experiment in a line: Induction of G2/M phase cell cycle arrest in human MCF7 cells assessed as upregulation of cdc25c protein expression at 4 uM measured after 48 hrs in presence of cdc25c inhibitor, NSC663284 by western blot analysis. It counts as functional, cell-based. The procedure, abridged:
as §2

Experiment [18] concerns MDA-MB-231. The experiment in a line: Induction of mitochondrial membrane potential loss in human MDA-MB-231 cells assessed as red fluorescence intensity at 6 uM measured after 48 hrs by JC1 staining-based flow cytometry analysis (reference value: 99.2 %). It counts as functional.
Experiment [19] deals with MCF7. The experiment in a line: Induction of apoptosis in human MCF7 cells assessed as late apoptotic cells at 4 uM measured after 48 hrs by Annexin V-FITC/propidium iodide staining based flow cytometric analysis (reference value: 0.6 %). The format is functional.
Experiment [20] deals with MDA-MB-231. As to the kind of experiment: Induction of mitochondrial membrane potential loss in human MDA-MB-231 cells assessed as red fluorescence intensity at 3 uM measured after 48 hrs by JC1 staining-based flow cytometry analysis (reference value: 99.2 %). The format is functional.
Experiment [21] concerns MCF7. The experiment in a line: Induction of DNA damage in human MCF7 cells assessed as increase in ATM protein expression at 1 to 4 uM measured after 48 hrs by western blot analysis. The following applies: dose 1-4 µM. It counts as functional, cell-based. The procedure, abridged: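 Cells exposed to graded concentrations for 48 h, then proteins extracted. Run on SDS-PAGE (5–15% gels) and transferred to nitrocellulose. Blocked 2 h in 5% nonfat milk in PBS/0.1% Tween 20, primary antibody overnight at 4 °C, biotin-conjugated secondary 1 h. Visualized on X-ray film with densitometric quantitation; three independent experiments.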

Experiment [22] relates to A549. The experiment in a line: Antiproliferative activity against human A549 cells assessed as cell growth inhibition measured after 72 hrs by MTT assay. The note with it: A549, 72 h. The format is functional, cell-based. The procedure, abridged: as §3
In general terms: Tetrazolium assays rely on reduction of a dye to a coloured formazan, in cell work by metabolically active cells.

For experiment [23], the system named is MCF7. The experiment in a line: Induction of mitochondrial membrane potential loss in human MCF7 cells assessed as red fluorescence intensity at 4 uM measured after 48 hrs by JC1 staining-based flow cytometry analysis (reference value: 91.9%). It counts as functional.

The structures appear in SMILES notation. Calls of active or inactive are those of the source. The rule behind the calls is not given here.

One may read the IC50 as the concentration at which inhibition is half-maximal. For `C[C@H]1O[C@@H](n2cnc3c(N)nc(F)nc32)[C@H](O)[C@H]1OCP(=O)([O-])[O-].[Na+].[Na+]`, the Activity in experiment [1] amounted to 26.15%; in experiment [4], 16%; in experiment [6], 32.34%; in [8] it was 15.5%; in experiment [9], 1.4%; in experiment [10], 38.69%. The Activity in experiment [13] turned out to be 14.5%; in [16] it was 9.1%; in experiment [18], 63.8%; in experiment [19], 8.7%; in experiment [20], 98.6%; in [23], 41.9%. Further, the outcome in experiment [2], in [5], in experiment [12] and in experiment [21] was Active. Also, the outcome in [3], in [7], in experiment [11] and in experiment [17] was inactive. The IC50 amounted to 2.21 µM in [14] and 3.48 µM in [22]. Moreover, the inhibition result in [15] was “Dose-Dependent Effect”.

Source of the values: ChEMBL document CHEMBL4837218, “Synthesis and in vitro antitumour activity of 4(R)-methyl-3-O-phosphonomethyl-α-l-threose nucleosides” (Eur J Med Chem, 2021).
